From paper PMC4838516 (ChemMedChem, 2016)
Like-named read-outs stand apart in the source and are kept apart here.

Experiments:
KSHV Pr = KSHV Pr (Human herpesvirus 8 type P, UniProt Q2HRB6); assay: Dose-response kinetic assay of KSHV Pr with fluorogenic P6R substrate; type: biochemical; conditions: read-out: KSHV Pr IC50
Summary of the method: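 Manual kinetic dose-response assay on KSHV Pr with the P6R substrate Ac-Pro-Val-Tyr-tBG-Leu-Gln-Ala-(rhodamine110)-dPro, read in a plate reader at ex/em 485/530 nm. IC50 was taken from dose-response curves of enzymatic activity; reported values are means.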

HCMV Pr = HCMV Pr (Human cytomegalovirus, UniProt P16753); assay: Dose-response kinetic assay of HCMV Pr with ACC tetrapeptide substrate; type: biochemical; conditions: read-out: HCMV Pr IC50; --- = No quantifiable inhibition
Sequence of HCMV Pr (P16753 1-256): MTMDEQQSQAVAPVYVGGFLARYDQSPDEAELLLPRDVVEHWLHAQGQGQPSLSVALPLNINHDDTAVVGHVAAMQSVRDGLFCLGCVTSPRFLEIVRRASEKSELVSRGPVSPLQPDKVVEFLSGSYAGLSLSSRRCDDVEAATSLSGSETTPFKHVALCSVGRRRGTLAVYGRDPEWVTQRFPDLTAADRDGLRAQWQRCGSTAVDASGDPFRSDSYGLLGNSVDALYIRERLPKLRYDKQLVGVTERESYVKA
Summary of the method: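 Manual kinetic fluorescence assay on HCMV Pr using the tetrapeptide Ac-tBG-tBG-Asn(NMe2)-Ala carrying an ACC fluorophore, with ex/em 380/460 nm. Activity was followed over a dilution series of test compound to determine the IC50.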

Sequence of KSHV Pr (Q2HRB6 1-230): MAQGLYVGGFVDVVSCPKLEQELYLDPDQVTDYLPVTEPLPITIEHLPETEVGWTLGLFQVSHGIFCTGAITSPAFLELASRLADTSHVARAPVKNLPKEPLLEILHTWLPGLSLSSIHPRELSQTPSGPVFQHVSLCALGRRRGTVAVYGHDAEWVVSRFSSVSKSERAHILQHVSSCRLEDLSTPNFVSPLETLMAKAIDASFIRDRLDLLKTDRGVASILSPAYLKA

IC50 (KSHV Pr): > 1000 µM
IC50 (KSHV Pr; P6R rhodamine110 substrate): > 500 µM
IC50 (HCMV Pr): > 500 µM
SMILES: Nc1nc(-c2ccccc2)cs1 [Fragment 20]
